Columns and labels:
D(2) dopamine receptor [1] = target: T1, D(2) dopamine receptor (Rattus norvegicus, UniProt P61169); assay: Concentration required to inhibit 50% dopamine receptor D2 in a cell free homogenate of intermediate lobe of pituitary gland; format: functional
D(1A) dopamine receptor [2] = target: T2, D(1A) dopamine receptor (Rattus norvegicus, UniProt P18901); assay: Inhibition of Dopamine receptor D1 activity by functional cyclase assay using cell free homogenate of rat striatum; format: tissue-based
T2 sequence (P18901 whole entry): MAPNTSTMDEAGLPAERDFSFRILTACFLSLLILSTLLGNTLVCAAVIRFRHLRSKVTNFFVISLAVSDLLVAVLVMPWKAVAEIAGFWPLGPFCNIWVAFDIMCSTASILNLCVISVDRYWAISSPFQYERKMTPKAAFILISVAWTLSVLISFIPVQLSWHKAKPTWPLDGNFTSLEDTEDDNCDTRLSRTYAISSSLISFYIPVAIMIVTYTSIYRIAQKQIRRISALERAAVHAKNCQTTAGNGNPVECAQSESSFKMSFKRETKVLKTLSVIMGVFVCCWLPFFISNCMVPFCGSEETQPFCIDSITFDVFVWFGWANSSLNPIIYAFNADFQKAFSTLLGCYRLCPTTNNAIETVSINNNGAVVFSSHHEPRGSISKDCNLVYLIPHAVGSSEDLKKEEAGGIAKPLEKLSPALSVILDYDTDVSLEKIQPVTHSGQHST
Summary of the method: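 Adenylate cyclase stimulation in cell-free homogenate of rat striatum. EC50 is the concentration giving half-maximal stimulation of cAMP production.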

D(2) dopamine receptor [3] = target: T1, D(2) dopamine receptor; assay: Binding affinity using [3H]-spiperone radioligand competitive binding assay against dopamine receptor D2
Summary of the method: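 Rat striatal membranes in Tris pH 7.4 buffer with salts and ascorbate. [3H]spiperone at 300 pM final; nonspecific binding with 10 μM YM-09151-2. Incubated 20 min at 37 °C, then filtered. Ki derived from IC50 by Cheng-Prusoff.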

D(1A) dopamine receptor [4] = target: T2, D(1A) dopamine receptor; assay: Binding affinity using [125 I] SCH 23982 radioligand competitive binding assay on dopamine receptor D1
Rattus norvegicus [5] = assay: (§1) Rat rotation experiments were conducted to evaluate rational behavior of the rats by administering at a dose of […] subcutaneously; format: functional
[6] = target: T3, Adrenergic receptor alpha-1 (Rattus norvegicus, UniProt P15823+P23944+P43140); assay: Binding affinity towards alpha-1 adrenergic receptor using [3H]prazosin as radioligand in competitive binding assay; format: protein assay
T3 sequence (P15823 whole entry): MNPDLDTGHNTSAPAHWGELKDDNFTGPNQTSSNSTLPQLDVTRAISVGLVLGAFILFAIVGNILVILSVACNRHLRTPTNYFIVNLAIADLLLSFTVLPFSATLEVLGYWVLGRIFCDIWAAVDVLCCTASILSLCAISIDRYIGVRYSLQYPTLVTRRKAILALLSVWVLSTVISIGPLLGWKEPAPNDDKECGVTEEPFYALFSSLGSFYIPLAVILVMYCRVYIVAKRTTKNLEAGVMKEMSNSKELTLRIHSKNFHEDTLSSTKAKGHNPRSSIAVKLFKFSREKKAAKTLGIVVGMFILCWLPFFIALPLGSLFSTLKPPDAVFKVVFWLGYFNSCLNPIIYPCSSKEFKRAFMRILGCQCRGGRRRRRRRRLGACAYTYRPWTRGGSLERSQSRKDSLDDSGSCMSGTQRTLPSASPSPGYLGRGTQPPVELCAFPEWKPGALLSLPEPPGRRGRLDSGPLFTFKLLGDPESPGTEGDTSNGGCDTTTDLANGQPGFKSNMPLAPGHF
T3 sequence (P23944 whole entry): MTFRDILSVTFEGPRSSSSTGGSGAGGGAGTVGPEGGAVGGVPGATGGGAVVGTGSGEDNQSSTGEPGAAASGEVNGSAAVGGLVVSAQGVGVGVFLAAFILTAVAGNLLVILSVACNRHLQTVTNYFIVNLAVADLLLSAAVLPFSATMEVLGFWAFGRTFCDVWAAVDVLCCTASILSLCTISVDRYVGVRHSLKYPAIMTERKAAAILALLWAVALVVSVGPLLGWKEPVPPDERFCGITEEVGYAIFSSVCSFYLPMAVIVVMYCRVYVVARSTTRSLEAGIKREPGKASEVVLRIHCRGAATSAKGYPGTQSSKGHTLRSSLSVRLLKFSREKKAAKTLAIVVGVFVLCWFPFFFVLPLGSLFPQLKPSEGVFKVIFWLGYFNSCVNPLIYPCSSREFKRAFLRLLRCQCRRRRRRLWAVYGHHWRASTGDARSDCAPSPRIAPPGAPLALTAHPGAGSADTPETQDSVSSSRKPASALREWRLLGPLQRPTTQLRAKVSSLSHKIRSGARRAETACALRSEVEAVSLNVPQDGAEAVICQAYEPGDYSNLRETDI
T3 sequence (P43140 whole entry): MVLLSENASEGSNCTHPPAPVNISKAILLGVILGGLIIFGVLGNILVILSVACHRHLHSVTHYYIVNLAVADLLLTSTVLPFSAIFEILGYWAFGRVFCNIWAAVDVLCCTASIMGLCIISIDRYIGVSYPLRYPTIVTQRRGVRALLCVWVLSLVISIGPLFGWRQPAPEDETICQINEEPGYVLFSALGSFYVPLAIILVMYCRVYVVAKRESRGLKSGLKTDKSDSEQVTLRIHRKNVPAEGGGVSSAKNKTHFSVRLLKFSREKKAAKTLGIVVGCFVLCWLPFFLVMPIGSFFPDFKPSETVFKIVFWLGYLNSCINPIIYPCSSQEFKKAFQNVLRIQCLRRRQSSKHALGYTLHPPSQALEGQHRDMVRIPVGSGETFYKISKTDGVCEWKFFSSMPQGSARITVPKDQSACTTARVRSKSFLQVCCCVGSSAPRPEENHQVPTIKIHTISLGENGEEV
Summary of the method: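 Frozen rat cortex membranes (300g then 48000g spins) in Tris pH 7.4 buffer with salts and ascorbate. [3H]prazosin at 1.0 nM final; nonspecific binding with 10 μM phentolamine. Incubated 45 min at 37 °C, then filtered. Ki via Cheng-Prusoff.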

Rattus norvegicus [7] = assay: as §1; format: functional; remark: listed apart in the source
[8] = target: T4, 5-hydroxytryptamine receptor 1A (Rattus norvegicus, UniProt P19327); assay: Binding affinity towards 5-hydroxytryptamine 1A receptor using [3H]8-OH-DPAT as radioligand in competitive binding assay
T4 sequence (P19327 whole entry): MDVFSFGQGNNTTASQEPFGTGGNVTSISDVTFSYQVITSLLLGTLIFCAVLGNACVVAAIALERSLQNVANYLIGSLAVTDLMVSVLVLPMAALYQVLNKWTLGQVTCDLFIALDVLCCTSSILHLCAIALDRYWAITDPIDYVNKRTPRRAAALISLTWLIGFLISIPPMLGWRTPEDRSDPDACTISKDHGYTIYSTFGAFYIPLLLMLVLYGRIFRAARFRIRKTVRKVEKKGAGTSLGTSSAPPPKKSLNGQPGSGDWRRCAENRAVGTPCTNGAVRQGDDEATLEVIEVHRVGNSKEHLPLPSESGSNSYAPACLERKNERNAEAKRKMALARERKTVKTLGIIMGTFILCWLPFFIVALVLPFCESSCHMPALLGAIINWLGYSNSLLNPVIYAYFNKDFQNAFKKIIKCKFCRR
Summary of the method: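 Rat anterior cortex membranes, pelleted and preincubated 30 min at 37 °C in 50 mM Tris-HCl pH 7.7, 4 mM CaCl2, 10 μM pargyline. Label [3H]8-OH-DPAT, 800 pM final; nonspecific binding with 10 μM spiroxatrine. Ki derived from IC50 by Cheng-Prusoff; mean with SEM range.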

Rattus norvegicus [9] = assay: Rat rotation experiments were conducted to evaluate rational behavior of the rats by administering at a dose of 4.1 umol/kg subcutaneously; format: functional
Summary of the method: (§2)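 Rats with unilateral 6-hydroxydopamine lesions of the nigrostriatal bundle. Compound given subcutaneously or orally at the stated dose. Net contralateral rotations counted over 2 h after dosing and reported as mean ± SEM; negative values indicate ipsilateral turning.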

Rattus norvegicus [10] = assay: Rat rotation experiments were conducted to evaluate rational behavior of the rats by administering at a dose of 1.0 umol/kg subcutaneously; format: functional; summary of the method: as §2
[11] = Intrinsic activity relative to dopamine at D-2 receptor.; format: functional
Rattus norvegicus [12] = assay: Rat rotation experiments were conducted to evaluate rational behavior of the rats by administering at a dose of 2.0 umol/kg subcutaneously; format: functional; summary of the method: as §2

T1 sequence (P61169 whole entry): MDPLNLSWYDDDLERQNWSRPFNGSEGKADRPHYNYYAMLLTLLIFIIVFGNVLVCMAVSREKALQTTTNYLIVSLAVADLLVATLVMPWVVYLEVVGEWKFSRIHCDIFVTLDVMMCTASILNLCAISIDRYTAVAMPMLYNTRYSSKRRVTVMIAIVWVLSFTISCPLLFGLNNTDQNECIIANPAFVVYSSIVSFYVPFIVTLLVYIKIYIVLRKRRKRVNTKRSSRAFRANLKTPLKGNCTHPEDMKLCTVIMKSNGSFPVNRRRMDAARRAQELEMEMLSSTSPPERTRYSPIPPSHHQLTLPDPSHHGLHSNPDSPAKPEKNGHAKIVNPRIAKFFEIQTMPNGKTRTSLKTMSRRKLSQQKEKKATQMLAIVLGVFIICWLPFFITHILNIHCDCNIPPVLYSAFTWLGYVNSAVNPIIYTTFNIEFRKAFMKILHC

SMILES	EC50 (D(2) dopamine receptor [1]) [µM]	EC50 (D(1A) dopamine receptor [2]) [µM]	Ki (D(2) dopamine receptor [3]) [µM]	Ki (D(1A) dopamine receptor [4]) [µM]	Activity (Rattus norvegicus [5])	Ki [6] [µM]	Activity (Rattus norvegicus [7])	Ki [8] [µM]	Activity (Rattus norvegicus [9])	Activity (Rattus norvegicus [10])	Intrinsic activity [11] [%]	Activity (Rattus norvegicus [12])
CC(C)(C)C1Cc2c(ccc(O)c2O)[C@H](CN)O1 (stereo partly drawn)	> 10	0.0523	8.19	0.0318	354	> 10						
C=CCNC[C@@H]1OC(C2CCCCC2)Cc2c1ccc(O)c2O (stereo partly drawn)		0.0303		1.54	667	> 10	1056	> 20				
NC[C@@H]1OC(c2ccccc2)Cc2c1ccc(O)c2O (stereo partly drawn)	3.91		0.776		895	10.8		18.1	1554	53	101	
NC[C@@H]1OC(C2CCCCC2)Cc2c1ccc(O)c2O (stereo partly drawn)	7.03	0.0017	1.12	0.0054		> 10		> 20			85	
NC[C@H]1O[C@@H](c2ccccc2)Cc2c1ccc(O)c2O	2.85		4.61			6.06		> 20			96	-22
NC[C@@H]1O[C@H](c2ccccc2)Cc2c1ccc(O)c2O						> 10		2.55		1113	98	1525

Reference: ChEMBL document CHEMBL1125832, “Synthesis and dopaminergic activity of 3-substituted 1-(aminomethyl)-3,4-dihydro-5,6-dihydroxy-1H-2-benzopyrans: characterization of an auxiliary binding region in the D1 receptor” (J Med Chem, 1991)
